Results collected from several papers.
Each line is one published result; the experiments were not run side by side.
Target: Serine/threonine-protein kinase PLK2 (PLK2, Homo sapiens, UniProt Q9NYY3)

Structure (SMILES)	assay	conditions	remaining binding
N#Cc1ccc(Nc2ccc3[nH]c(=O)[nH]c3c2)c(Cl)c1	cell-free assay, competition with immobilised ligand	1 µM	86%
CN(c1nccc(-c2cnn3ncccc23)n1)C1CC1	binding	1 µM	88%
O=C(NCCCN1CCOCC1)c1ccc(Nc2nccc(-c3cc4ccccc4s3)n2)cc1	binding, competition with immobilised ligand	1 µM	44%
CCS(=O)(=O)c1cc2cc(C[C@@](O)(CC(C)(C)c3ccc(F)cc3C(N)=O)C(F)(F)F)[nH]c2cn1	cell-free assay, competition with immobilised ligand	1 µM	100%
CN(C)c1ncc(F)c(-c2cnn3ncccc23)n1	binding	1 µM	78%
Cc1cnc(Nc2ccc(C(=O)N3CCC(N4CCCC4)CC3)cc2)nc1-c1cc2ccccc2s1	binding, competition with immobilised ligand	1 µM	52%
CNC(=O)[C@@H]1CC[C@@H](n2c(-c3ccc4cnccc4c3)nc3ccc(C(=O)NCc4cccc(C(N)=O)c4)cc32)C1	binding, competition with immobilised ligand	1 µM	96%
FC(F)(F)Oc1cccc(-c2cnc3ccc(-c4ccncc4)nn23)c1	cell-free assay, competition with immobilised ligand	5 µM	77%
C[C@@H]1CCN(c2nccc(-c3cnn4ncccc34)n2)C1	binding	1 µM	88%
COc1ncc2cc3ccccc3nc2c1C#N	cell-free assay, competition with immobilised ligand	5 µM	45%
C[C@@H]1CN(c2cc(-c3nn(C)c4ccc(OC5(C)CC5)cc34)ncn2)C[C@H](C)O1	cell-free assay, competition with immobilised ligand	1 µM	68%
O=C(Nc1c[nH]nc1C(=O)NC1CCNCC1)c1cc(F)cc(F)c1	binding, competition with immobilised ligand	1 µM	92%
NS(=O)(=O)c1cc(NC(=O)C2(c3ccccc3Cl)CC2)ccc1Oc1cccc(Cl)c1	cell-free assay, competition with immobilised ligand	1 µM	84%
Cc1cnn2ncc(-c3ccnc(N(C)C)n3)c2c1	binding	1 µM	94%
CS(=O)(=O)NCC[C@H](NC(=O)c1cncc2c1cnn2-c1ccc(F)cc1)c1ccnc(S(C)(=O)=O)c1	cell-free assay, competition with immobilised ligand	1 µM	100%
CC1CCCN1c1nccc(-c2cnn3ncccc23)n1 (centres unmarked)	binding	1 µM	100%
Nc1ncc2c(n1)-c1c([nH]c3ccc(C#CC4CC4)cc13)CCCC2	binding, competition with immobilised ligand	1 µM	91%
CN(CCCC(F)(F)F)c1nccc(-c2cnn3ncccc23)n1	binding	1 µM	99%
O=C(c1ccc(Nc2nccc(-c3cc4ccccc4s3)n2)cc1)N1CCC(N2CCCC2)CC1	binding, competition with immobilised ligand	1 µM	96%
C[C@@H]1CN(c2cc(-c3n[nH]c4ccc(OC5(C)CC5)cc34)ncn2)C[C@H](C)O1	cell-free assay, competition with immobilised ligand	0.1 µM	76%
